Measured values gathered from unrelated publications.
Each line is one published result; the experiments were not run side by side.
Target: Serine/threonine-protein kinase Sgk1 (SGK1, Homo sapiens, UniProt O00141)
Residues used in one study (O00141 1-431): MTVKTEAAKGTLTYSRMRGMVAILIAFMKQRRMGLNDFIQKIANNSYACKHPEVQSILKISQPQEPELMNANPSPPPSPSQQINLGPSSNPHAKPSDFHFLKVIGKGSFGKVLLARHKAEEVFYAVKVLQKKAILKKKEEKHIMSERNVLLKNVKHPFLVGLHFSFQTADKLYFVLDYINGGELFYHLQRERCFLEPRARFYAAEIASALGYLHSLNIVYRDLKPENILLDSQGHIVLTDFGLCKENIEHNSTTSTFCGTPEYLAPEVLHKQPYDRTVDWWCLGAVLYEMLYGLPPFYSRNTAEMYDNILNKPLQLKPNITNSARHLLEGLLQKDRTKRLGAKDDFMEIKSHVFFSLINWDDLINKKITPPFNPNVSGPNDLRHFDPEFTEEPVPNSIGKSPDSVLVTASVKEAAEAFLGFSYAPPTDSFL

N#CC1(c2ccccn2)CCN(Cc2cc(C(=O)O)c(=O)n3ccccc23)CC1  remaining binding (cell-free assay, competition with immobilised ligand; 1 µM): 87%
O=c1[nH]c2ccccc2n1C1CCN(Cc2ccc(-c3[nH]c4cc5ncnc5cc4nc3-c3ccccc3)cc2)CC1  remaining signal (cell-free assay; 0.5 µM): 102%
COc1ncccc1-c1cnn2ccc(N3CCN(C(=O)OC(C)C)CC3)nc12  remaining binding (binding, competition with immobilised ligand; 1 µM): 100%
CC(C)(C)c1cc(C=C(C#N)C#N)cc(Br)c1O  remaining activity (enzyme activity, inhibitor; 0.5 µM): 95.3%
Cn1cc(-c2cc(F)cc(N3CCn4c(cc5c4CCCC5)C3=O)c2CO)cc(Nc2ccc(N3CCN(C4COC4)CC3)cn2)c1=O  inhibition (enzyme activity, inhibitor; 0.1 µM): 13%
C#Cc1n[nH]c2c(-c3cn(C(C)c4ccccn4)c(=O)[nH]c3=O)cc(F)cc12 (stereo not drawn)  inhibition (enzyme activity, inhibitor; 1 µM): 0%
Cn1cncc1[C@@](O)(COc1ccc(C#N)cc1-c1ccc(OC(F)(F)F)cc1)c1ccc(C#N)cc1  remaining binding (cell-free assay, competition with immobilised ligand; 1 µM): 100%
Nc1ncc(-c2nc(N3CCOCC3)nc(N3CCOCC3)n2)c(C(F)F)n1  remaining binding (binding, competition with immobilised ligand; 10 µM): 77%
Cn1cc(-c2cccc(N3CCc4c(sc5c4CC(C)(C)C5)C3=O)c2CO)cc(Nc2ccncn2)c1=O  inhibition (enzyme activity, inhibitor; 1 µM): -11%
